The list is not random: actives were taken first. Their share in the collection is about 3.6%.
AHR act – AHR activators, primary screen, cell-based, luminescence, luciferase reporter, human | Aryl hydrocarbon receptor (Homo sapiens), P35869 | AHR-responsive luciferase reporter cells | activation, % at 5 µM | 2.5% of 320,000 active; in the data active = activation above about 47%;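 note: 0% = vehicle wells and 100% = reference agonist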
Target sequence (P35869 whole entry, looked up): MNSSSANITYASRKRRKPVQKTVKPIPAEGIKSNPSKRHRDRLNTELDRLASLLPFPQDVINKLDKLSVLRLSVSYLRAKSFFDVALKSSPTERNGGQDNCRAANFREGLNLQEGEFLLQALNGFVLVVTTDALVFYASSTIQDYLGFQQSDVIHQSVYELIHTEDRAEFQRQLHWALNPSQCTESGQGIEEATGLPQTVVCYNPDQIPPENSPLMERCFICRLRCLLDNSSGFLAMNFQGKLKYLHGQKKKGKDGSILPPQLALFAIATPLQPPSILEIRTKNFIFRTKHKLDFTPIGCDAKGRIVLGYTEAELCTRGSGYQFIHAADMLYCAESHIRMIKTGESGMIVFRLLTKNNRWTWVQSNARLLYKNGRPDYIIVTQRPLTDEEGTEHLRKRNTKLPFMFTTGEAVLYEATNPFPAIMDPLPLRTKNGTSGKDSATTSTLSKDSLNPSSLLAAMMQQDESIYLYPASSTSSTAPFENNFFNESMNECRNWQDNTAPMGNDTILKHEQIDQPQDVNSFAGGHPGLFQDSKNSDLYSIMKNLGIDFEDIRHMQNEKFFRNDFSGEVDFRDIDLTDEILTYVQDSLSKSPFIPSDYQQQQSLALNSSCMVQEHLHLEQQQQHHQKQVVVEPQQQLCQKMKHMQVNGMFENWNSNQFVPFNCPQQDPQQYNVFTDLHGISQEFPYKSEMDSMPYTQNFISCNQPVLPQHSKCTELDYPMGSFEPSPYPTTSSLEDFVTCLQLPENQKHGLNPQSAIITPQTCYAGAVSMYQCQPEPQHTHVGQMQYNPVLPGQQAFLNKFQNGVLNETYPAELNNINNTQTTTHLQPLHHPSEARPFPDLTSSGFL
STAT3 activator – IL-6 driven STAT3 reporter potentiators, primary screen, U3A cells, luciferase, luminescence, MLSCN library; AID 871, 2007; 0.91% of 190,000 active; IL-6 STAT3-luciferase reporter; 100% = signal with IL-6 EC80 alone; activation (% of control), % at 5.6 µM;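 active = activation above the screen-wide mean of compound activation plus 3 SD, cut at about 130% in these data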;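 note: 0% = background luminescence of wells with medium and substrate only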
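System – human U3A cells carrying STAT3-luciferase construct · Probe or stimulus – Interleukin-6, 33 ng/mL · Schedule – compound 1 h, then IL-6 6 h at 37 °C · Signal – luminescence from STAT3-driven luciferase reporter · Evaluation – percent of IL-6-only median luminescence · Benchmarks – IL-6-only high control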
PolyA inh – polyadenylation inhibitors in yeast reporter cells, primary screen, luminescence, S. cerevisiae; S. cerevisiae SKY197-pL101 polyadenylation reporter, beta-gal luminescence; efflux-impaired pdr1/pdr3 knockout yeast; score 100 = 6 SD above DMSO; activity score, % at 12 µM; 0.02% of 300,000 active;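 active = lowest replicate activity score at least 50, where 100 means six control SD above control mean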;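 note: yeast exposed to compound for 9 h at 30 °C; higher score means more reporter readthrough which indicates perturbed polyadenylation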
HSF1 inhib – HSF1 inhibitors in luciferase reporter cells, primary screen, cell-based, NIH3T3, luminescence; 0.77% of 300,000 active; activity change, negative = inhibition, % at 7.5 µM (by protocol); NIH3T3-HGL HSE-luciferase, MG132-induced, luminescence 8 h; hits give low values; AID 2098, 2009;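 active = more than half of replicate wells show activity change below -50%, luminescence cut by over half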;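 note: luciferase reports HSF-1 transcriptional activity via heat shock element; 0% = median of DMSO wells and -100% = zero luminescence signal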
Hsp70 act – Hsp70 transcriptional activators, primary screen, cell-based, HeLa, Hsp70 promoter luciferase, luminescence, 10 µM; AID 1203, 2008; HeLa Hsp70 promoter luciferase reporter; scaled: vehicle 0, proteasome-inhibitor control 100%; 0.04% of 200,000 active; activation, % at 10 µM;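 active = activation above the mean across all tested compounds plus 3 SD, cutoff set per campaign, cut at about 5.5% in these data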;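 note: 100% = MG132 at 30 µM as the positive control and 0% = DMSO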
PERK inhibitor – block of dimerizer-induced PERK translation repression, primary screen, PERK inhibitor project, CHO PERK-DD cells, SEAP luminescence, HTS | inhibition, % at 5.6 µM | CHO PERK-DD fusion, SEAP luminescence translation reporter | Eukaryotic translation initiation factor 2-alpha kinase 3 (Homo sapiens), Q9NZJ5 | AID 1416, 2008 | 0.17% of 220,000 active;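 active = inhibition above the mean inhibition of all tested compounds plus 3 SD, set separately per screening campaign, cut at about 2.9% in these data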;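 note: PERK kinase domain activated by AP20187 dimerizer at 100 nM; 0% = DMSO with dimerizer and 100% = rapamycin at 8.4 µM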
An asterisk follows results filed as active; ? = inconclusive; · = not tested or not shown.

SMILES	AHR act	STAT3 activator	PolyA inh	HSF1 inhib	Hsp70 act	PERK inhibitor
CCCCNc1cnn(-c2ccccc2)c(=O)c1Cl	0	83	-9	-1	0	-1
CNC(=S)N/N=C/c1c(C)cccc1Cl	0	·	2	2	·	2
Cc1cccc(OCC(=O)NCCCNC(=O)c2ccncc2)c1	6	·	-18	0	·	·
CC(Cc1ccco1)NC(=O)c1cccc(S(=O)(=O)N(C)C)c1 (stereo unspecified)	4	·	-6	2	·	·
CN(C)/C=N/c1c(C#N)cnn1-c1ncnc2sc(-c3ccccc3)cc12	58*	90	3	16	0	-1
CC[n+]1c(/C=C/c2cc([N+](=O)[O-])ccc2O)ccc2ccccc21	-7	·	12	-58*	·	·
CC[n+]1c(/C=C/c2ccc(OC)c(OC)c2)ccc2ccccc21	13	·	-6	-25	·	·
Cc1ccsc1CN(C)C(=O)C(NC(=O)c1cccc(S(=O)(=O)N2CCOCC2)c1)C(C)C (stereo unspecified)	6	·	·	·	·	·
CCOc1cc(NC(=O)c2ccco2)c(OCC)cc1NC(=O)COc1ccccc1C	5	86	25	-5	0	1
C=CCSc1nc2ccccc2n1C(=O)/C=C/c1cc(OC)c(OC)c(OC)c1	3	91	6	-64*	9.7*	0
CN(C)S(=O)(=O)c1ccc(C(=O)OCCCN=C2NS(=O)(=O)c3ccccc32)cc1	8	102	?	-67*	0	0
Cc1ccc(OCCCCn2cnc3ccccc32)cc1	7	82	-12	-79*	0	0
CCCN1C(=O)C2(SC(NC(C)=O)=NN2C(C)=O)c2cc(C)ccc21 (stereo unspecified)	-2	99	18	-2	0	0
Cc1ccccc1C(=O)NC[C@@H]1CCCN2CCCC[C@H]12	2	·	-8	-56*	·	·
COc1cc(C2NC(=S)NC(C)=C2C(=O)Nc2cc(C)cc(C)c2)ccc1O (stereo unspecified)	5	·	3	4	·	0
CCc1ccc(NC(=O)CSc2nnc(CNC(=O)c3ccco3)o2)cc1	7	·	32	-2	·	·
CSc1ccccc1C(=O)Nc1ccc2c(c1)OCO2	54*	86	2	5	0	0
Cc1c(NS(=O)(=O)c2cc(C(=O)NCCN(C)C)ccc2Cl)c(=O)n(-c2ccccc2)n1C	0	·	3	-74*	·	·
CCN(c1ccccc1)S(=O)(=O)c1ccc(Oc2ccc(-n3ccnc3)cc2)nc1	59*	91	-13	-5	0	-2
CC(=O)Nc1ccc(NC(=O)CSc2cn(CC(=O)N3CCOCC3)c3ccccc23)cc1	0	·	-26	-69*	·	·
Cc1[nH]n(-c2ccccc2)c(=O)c1N=Nc1cccc(Cl)c1	58*	·	-3	6	·	·
CCOc1ccc(Cn2ccnc2)cc1[N+](=O)[O-]	64*	96	-12	-1	0	0
COCc1ccc(-c2c(-c3ccccc3OC)sc3cc4c(cc23)OCO4)cc1	51*	·	·	·	·	·
COc1c2ccoc2c(OC[C@@H](OC(C)=O)C(C)(C)O)c2oc(=O)ccc12	41	·	·	·	·	·
c1ccc(-c2csc(Nc3cccnc3)n2)nc1	20	98	-1	8	0	0
SMILES	AHR act	STAT3 activator	PolyA inh	HSF1 inhib	Hsp70 act	PERK inhibitor
O=C(/C=C/c1ccco1)Nc1nnc(-c2ccco2)s1	13	90	6	-11	0	0
COCC(=O)N1CCC(Oc2ccc(C(=O)NCc3cc(C)n(C)n3)cc2)CC1	·	·	-10	-6	·	·
CSc1nc2sc3c(c2c(=O)n1C)CCC(C)C3 (stereo unspecified)	56*	111	-25	3	0	0
CCOC(=O)c1cc2nc(-c3ccco3)cc(C(F)(F)F)n2n1	0	96	3	-89*	0	1
CCCS(=O)(=O)N1CCCC(C(=O)N2CCC(Cc3ccccc3)CC2)C1 (stereo unspecified)	-3	99	6	-81*	0	-1
Cn1cccc1CNC(=O)Nc1ccc(Cl)cc1	75*	95	2	5	0	0
O=C(NNc1c2ccccc2nc2ccccc12)c1ccccc1Cl	58*	·	-1	-4	·	·
COc1ccc2c(n1)Sc1nc3ccccc3nc1N2	64*	·	-6	27	·	-2
COc1cccc(-c2c(C(=O)N/N=C/c3sccc3C)nnn2-c2nonc2N)c1	8	·	-8	-5	·	·
COc1ccc(Nc2cc3n(c(=O)n2)CCc2cc(OC)c(OC)cc2-3)cc1	1	·	20	-16	·	·
COc1ccccc1C(=O)NCCC(=O)NC(C)c1ccc(-n2ccnc2)cc1 (stereo unspecified)	-1	·	10	0	·	·
Cn1c(Sc2ccc(Br)cc2)c(C=O)c2ccccc21	11	157*	11	-34	0	0
Cc1cc(SCC(=O)c2ccc3c(c2)OCO3)nc2ccccc12	64*	87	-36	6	0	0
COc1ccc(Cl)cc1NC(=O)C/C(C)=N/NC(=O)Cc1ccccc1	20	98	-10	3	0	0
c1ccc(CSc2nnc(-c3ccco3)o2)cc1	3	·	-2	12	·	0
c1ccc(-c2cn3c4c(sc3n2)CCCC4)cc1	66*	33	-40	36	-1	-1
O=C(Nc1ccc2c(c1)OCO2)Nc1ccc(F)cc1F	24	·	-20	28	·	·
CN(C)c1ccc(NC(=O)Nc2csc3ccccc23)cc1	72*	·	4	-39	·	0
O=C1C(Nc2ccccc2)=C(NS(=O)(=O)c2ccccc2)C(=O)c2ccccc21	57*	134*	-10	33	0	1
COc1ccc(NC(=S)N(CCO)Cc2cc3c(C)cc(C)cc3[nH]c2=O)cc1	59*	·	-28	8	·	-1
CC1=C(C(=O)OCCOc2ccccc2)C(c2ccc(C)o2)C2=C(CC(C)(C)CC2=O)N1 (stereo unspecified)	3	100	-3	9	0	-1
O=C(Nc1ccc(Nc2ccccc2)cc1)c1cc([N+](=O)[O-])ccc1Cl	-5	·	-16	107	·	·
Oc1ccc(-c2csc(Nc3cccc4ccccc34)n2)cc1O	52*	·	4	-2	·	·
CC(=O)Nc1ccc(S(=O)(=O)N2CCN(C(=O)c3ncoc3-c3cccc(C)c3)CC2)cc1	11	·	8	2	·	·
COc1ccccc1CNC(=O)/C=C/c1ccc(S(=O)(=O)N2CCOCC2)cc1	1	101	3	-6	0	0
COc1ccc(NC(=S)/N=C(\N)Nc2nc(C)c3ccc(C)cc3n2)cc1	55*	116	-10	-15	0	1

Source: PubChem BioAssay (several laboratories)
